Measurements: ChEMBL document CHEMBL2331556, “Evidence for the involvement of descending pain-inhibitory mechanisms in the antinociceptive effect of hecogenin acetate” (J Nat Prod, 2013)
Calls of active or inactive are those of the source.

Legend:
Mus musculus [1] = assay: Toxicity in Swiss webster mouse assessed as decrease in time stayed on rotarod at 10 mg/kg, ip measured after 30 mins by rotarod test; assay type: organism-based; design: dose 10 mg/kg, route intraperitoneal; details: in vivo, 0.5 h
Mus musculus [2] = assay: Activation of neurons in Swiss webster mouse periaqueductal gray assessed as increase in number of Fos-positive cells at 5 to 40 mg/kg, ip measured after 2 hrs by immunohistochemical analysis; assay type: functional, organism-based
Summary of the method: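 Mice given 5, 10, 20 or 40 mg/kg ip or vehicle, perfused 2 h later. Frozen 20 μm transverse periaqueductal gray sections: PBS washes, 0.1 M glycine, blocked in 1% BSA, overnight rabbit anti-Fos, then 1 h Alexa Fluor 594 anti-rabbit. No-primary control included. Fos-positive cells counted; n = 6/group; ANOVA with Tukey post hoc.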

Mus musculus [3] = assay: Antinociceptive activity in Swiss webster mouse assessed as latency response at 40 mg/kg, ip administered 15 mins after 0.5 mg/kg, sc kappa-opioid receptor antagonist, nor-BNI challenge measured up to 7 hrs by warm water-tail flick test; assay type: functional, organism-based
Summary of the method: (§1)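 Mice habituated to a restraint cylinder 20 min/day for 5 days. Tail tip (2 cm) immersed in 50 ± 0.5 °C water; tail-withdrawal latency recorded, 16 s cut-off. Latency taken at baseline and up to 7 h after dosing. Vehicle Tween 20 5%. Means ± SEM, n = 6 mice/group; repeated-measures two-way ANOVA with Bonferroni post hoc.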

Mus musculus [4] = assay: Antinociceptive activity in Swiss webster mouse assessed as latency response at 40 mg/kg, ip administered 5 mins after 3 mg/kg, sc delta-opioid receptor antagonist, naltrindole challenge measured up to 7 hrs by warm water-tail flick test; assay type: functional, organism-based; summary of the method: as §1
Mus musculus [5] = assay: Antinociceptive activity in Swiss webster mouse assessed as latency response at 40 mg/kg, ip administered 15 mins after 5 mg/kg, ip nonselective opioid receptor antagonist, naloxone challenge measured up to 7 hrs by warm water-tail flick test; assay type: functional, organism-based; summary of the method: as §1
Mus musculus [6] = assay: Antinociceptive activity in ip dosed Swiss webster mouse assessed as increase in latency response […] by warm water-tail flick test; assay type: functional, organism-based
Mus musculus [7] = assay: Antinociceptive activity in Swiss webster mouse assessed as latency response at 40 mg/kg, ip administered 30 mins prior to 1 mg/kg, ip mu-opioid receptor antagonist, CTOP challenge measured up to 7 hrs by warm water-tail flick test; assay type: functional, organism-based; summary of the method: as §1
Mus musculus [8] = assay: Antinociceptive activity in Swiss webster mouse assessed as latency response at 40 mg/kg, ip administered 30 mins after 2 mg/kg, ip KATP channel blocker, glibenclamide challenge measured up to 7 hrs by warm water-tail flick test; assay type: functional, organism-based; summary of the method: as §1
Mus musculus [9] = assay: Toxicity in Swiss webster mouse assessed as effect on motor performance at 40 mg/kg, ip measured after 30 mins by rotarod test; assay type: organism-based; design: dose 40 mg/kg, route intraperitoneal; details: in vivo, 0.5 h
Summary of the method: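 Rotarod. Mice pre-selected 24 h earlier; those failing to stay on the bar for two consecutive 120 s periods were excluded. Dosing ip: test agent 40 mg/kg, or vehicle (Tween 20 5%, 200 μL). Time on rod recorded up to 120 s and reported as group mean time (s). n = 6/group; ANOVA with Tukey post hoc.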

Mus musculus [10] = assay: Antinociceptive activity in Swiss webster mouse assessed as increase in latency response at 5 mg/kg sc administered 40 mins prior to test measured for 3 hrs by warm water-tail flick test; assay type: functional, organism-based; design: dose 5 mg/kg; summary of the method: as §1

CN1C(=O)CN=C(c2ccccc2)c2cc(Cl)ccc21 [DIAZEPAM]
Activity (Mus musculus [1]): Toxic

CC(=O)O[C@H]1CC[C@@]2(C)[C@@H](CC[C@@H]3[C@@H]2CC(=O)[C@]2(C)[C@@H]4[C@H](C[C@@H]32)O[C@]2(CC[C@@H](C)CO2)[C@H]4C)C1 [HECOGENIN ACETATE]
Activity (Mus musculus [2]): Active
Activity (Mus musculus [3]): inactive
Activity (Mus musculus [4]): inactive
Activity (Mus musculus [5]): inactive
Activity (Mus musculus [6]): Dose-dependent effect
Activity (Mus musculus [7]): inactive
Activity (Mus musculus [8]): inactive
Activity (Mus musculus [9]): Non-toxic

CN1CC[C@]23c4c5ccc(O)c4O[C@H]2[C@@H](O)C=C[C@H]3[C@H]1C5
Activity (Mus musculus [10]): Active
